According to ChEMBL document CHEMBL4043273, “Phenotypic Optimization of Urea-Thiophene Carboxamides To Yield Potent, Well Tolerated, and Orally Active Protective Agents against Aminoglycoside-Induced Hearing Loss” (J Med Chem, 2018):
Converted amounts (≈) assume the structure as drawn. The source made the active and inactive calls.

How the values were obtained:
Escherichia coli [1] = experiment: Effect on neomycin MIC for Escherichia coli ATCC 25922; format: functional
Rattus norvegicus [2] = experiment: Protection against kanamycin-induced hearing loss at 8 to 32 kHz in Sprague-Dawley rat at 25 mg/kg/day, ip treated for 14 days followed by recovery without treatment for additional 14 days by auditory brain stem response assay; format: functional, organism-based
Escherichia coli [3] = experiment: Effect on neomycin MBC for Escherichia coli ATCC 25922; format: functional
[4] = Aqueous solubility of compound at pH 7.4; format: physicochemical
[5] = (§1) Elimination half life in rat by LC-MS method; format: ADME; conditions: in vivo, read-out: beta t1/2 (converted)
HepG2 = experiment: Cytotoxicity against human HepG2 cells assessed as decrease in cell growth after 72 hrs by celltiter glo assay; format: cell-based; conditions: HepG2, 72 h
[6] = Ratio of IC50 for human ERG expressed in HEK293 cells to HC50 for protection against neomycin-induced hair cell death in AB zebra fish larvae
[7] = (§2) Protein binding in human plasma; format: ADME, cell-free; conditions: read-out: PPB
[8] = (§3) Protein binding in rat plasma; format: ADME, cell-free; conditions: read-out: PPB
[9] = (§4) Oral bioavailability in rat at 25 mg/kg; format: ADME, organism-based; conditions: in vivo
Danio rerio [10] = species on record: Danio rerio; experiment: Protection against neomycin-induced hair cell death in AB zebra fish larvae assessed as increase in hair cell survival preincubated for 1 hr followed by neomycin challenge for 1 hr by DASPEI staining-based epifluorescence dissecting microscopic method; format: functional
[11] = molecular target: Voltage-gated inwardly rectifying potassium channel KCNH2 (Homo sapiens, UniProt Q12809)
Chain of Voltage-gated inwardly rectifying potassium channel KCNH2 (Q12809 whole entry): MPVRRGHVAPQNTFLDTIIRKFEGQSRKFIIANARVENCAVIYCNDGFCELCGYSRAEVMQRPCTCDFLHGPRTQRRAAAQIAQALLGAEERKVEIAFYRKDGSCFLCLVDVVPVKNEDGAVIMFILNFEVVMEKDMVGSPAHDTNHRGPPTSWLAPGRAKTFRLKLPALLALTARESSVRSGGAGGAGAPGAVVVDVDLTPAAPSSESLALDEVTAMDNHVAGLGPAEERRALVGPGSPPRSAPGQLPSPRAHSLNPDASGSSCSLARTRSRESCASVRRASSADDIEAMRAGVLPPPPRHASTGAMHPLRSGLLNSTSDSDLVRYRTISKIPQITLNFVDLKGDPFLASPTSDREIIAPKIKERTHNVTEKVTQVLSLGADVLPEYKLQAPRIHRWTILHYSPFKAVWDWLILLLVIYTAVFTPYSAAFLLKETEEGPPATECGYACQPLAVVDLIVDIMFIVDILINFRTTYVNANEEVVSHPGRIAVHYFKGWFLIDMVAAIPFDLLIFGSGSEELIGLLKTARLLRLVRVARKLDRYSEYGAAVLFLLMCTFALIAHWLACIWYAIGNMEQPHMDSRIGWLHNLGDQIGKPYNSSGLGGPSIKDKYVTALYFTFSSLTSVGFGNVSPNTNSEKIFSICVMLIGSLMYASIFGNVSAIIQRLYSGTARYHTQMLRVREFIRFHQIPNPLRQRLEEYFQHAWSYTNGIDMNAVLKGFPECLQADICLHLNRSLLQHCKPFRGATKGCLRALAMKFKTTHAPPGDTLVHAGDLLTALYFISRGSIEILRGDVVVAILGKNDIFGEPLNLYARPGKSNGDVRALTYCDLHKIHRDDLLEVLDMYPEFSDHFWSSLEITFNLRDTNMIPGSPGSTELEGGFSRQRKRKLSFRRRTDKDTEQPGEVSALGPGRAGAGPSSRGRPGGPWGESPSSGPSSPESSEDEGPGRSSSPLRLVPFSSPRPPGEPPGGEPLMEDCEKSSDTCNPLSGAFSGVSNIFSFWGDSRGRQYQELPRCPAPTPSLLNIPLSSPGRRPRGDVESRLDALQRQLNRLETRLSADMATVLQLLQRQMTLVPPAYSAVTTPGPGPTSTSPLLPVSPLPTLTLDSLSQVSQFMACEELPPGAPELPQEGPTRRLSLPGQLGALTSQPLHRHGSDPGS

[12] = Drug metabolism assessed as air oxidation; format: physicochemical
Rattus norvegicus [13] = experiment: Acute toxicity in rat at 50 mg/kg, iv; format: organism-based; conditions: in vivo
[14] = system: Mycobacterium tuberculosis; experiment: Effect on kanamycin-induced antibacterial activity against Mycobacterium tuberculosis in mouse pulmonary tuberculosis model; format: functional
[15] = system: Mycobacterium tuberculosis; experiment: Effect on moxifloxacin-induced antibacterial activity against Mycobacterium tuberculosis in mouse pulmonary tuberculosis model; format: functional
Pseudomonas aeruginosa [16] = experiment: Effect on tobramycin MIC for aminoglycoside-resistant Pseudomonas aeruginosa 6322; format: functional
Pseudomonas aeruginosa [17] = experiment: Effect on tobramycin MIC for Pseudomonas aeruginosa 6471; format: functional
Pseudomonas aeruginosa [18] = experiment: Effect on amikacin MIC for aminoglycoside-resistant Pseudomonas aeruginosa 6322; format: functional
[19] = system: Mycobacterium tuberculosis; experiment: Effect on amikacin MIC for Mycobacterium tuberculosis H37Rv at 1 to 10 uM; format: functional
Rattus norvegicus [20] = experiment: Protection against amikacin-induced hair cell death in Fischer 344 rat corti at 5 mg/kg/day administered via oral gavage for 12 days followed by recovery without treatment for additional 14 days by immunohistochemical method; format: functional, organism-based
Procedure, shortened: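 Rats given amikacin 320 mg/kg/day s.c. plus compound 5 mg/kg p.o. daily for 12 days; saline s.c. controls. Cochleae fixed in 4% paraformaldehyde and dissected. Organ of Corti immunostained for myosin 7A (hair cells), Sox2 (supporting-cell nuclei) and neurofilament (neuronal processes). Basal turn imaged by confocal microscopy.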

Pseudomonas aeruginosa [21] = experiment: Effect on neomycin MIC for Pseudomonas aeruginosa 6160; format: functional
Pseudomonas aeruginosa [22] = experiment: Effect on kanamycin MIC for Pseudomonas aeruginosa 6471; format: functional
Pseudomonas aeruginosa [23] = experiment: Effect on amikacin MIC for Pseudomonas aeruginosa 6471; format: functional
[24] = system: Mycobacterium tuberculosis; experiment: Effect on amikacin-induced antibacterial activity against Mycobacterium tuberculosis in mouse pulmonary tuberculosis model; format: functional
Rattus norvegicus [25] = experiment: Protection against amikacin-induced hearing loss at 2 to 32 kHz in Fischer 344 rat at 5 mg/kg/day administered via oral gavage for 12 days followed by recovery without treatment for additional 14 days by auditory brain stem response assay; format: functional, organism-based
Procedure, shortened: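 Male Fischer 344 rats had ABR thresholds measured 1–2 weeks before treatment and 2 weeks after it, under isoflurane, on a heating pad near 37°C, in a sound-attenuating chamber. Amikacin 320 mg/kg/day s.c. for 12 days, with compound 5 mg/kg/day by oral gavage in PEG300:DMA:EtOH:H2O. Groups: amikacin alone or amikacin plus compound.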

Pseudomonas aeruginosa [26] = experiment: Effect on neomycin MIC for aminoglycoside-resistant Pseudomonas aeruginosa 6322; format: functional
Pseudomonas aeruginosa [27] = experiment: Effect on neomycin MIC for Pseudomonas aeruginosa 103 ATCC 27853; format: functional
Pseudomonas aeruginosa [28] = experiment: Effect on tobramycin MIC for Pseudomonas aeruginosa 6325; format: functional
Pseudomonas aeruginosa [29] = experiment: Effect on kanamycin MIC for Pseudomonas aeruginosa 103 ATCC 27853; format: functional
Pseudomonas aeruginosa [30] = experiment: Effect on amikacin MIC for Pseudomonas aeruginosa 6160; format: functional
Pseudomonas aeruginosa [31] = experiment: Effect on neomycin MIC for Pseudomonas aeruginosa 6471; format: functional
Pseudomonas aeruginosa [32] = experiment: Effect on amikacin MIC for Pseudomonas aeruginosa 103 ATCC 27853; format: functional
Pseudomonas aeruginosa [33] = experiment: Effect on tobramycin MIC for Pseudomonas aeruginosa 103 ATCC 27853; format: functional
Pseudomonas aeruginosa [34] = experiment: Effect on amikacin MIC for Pseudomonas aeruginosa 6325; format: functional
Pseudomonas aeruginosa [35] = experiment: Effect on kanamycin MIC for aminoglycoside-resistant Pseudomonas aeruginosa 6322; format: functional
Pseudomonas aeruginosa [36] = experiment: Effect on kanamycin MIC for Pseudomonas aeruginosa 6160; format: functional
Pseudomonas aeruginosa [37] = experiment: Effect on tobramycin MIC for Pseudomonas aeruginosa 6160; format: functional
Pseudomonas aeruginosa [38] = experiment: Effect on kanamycin MIC for Pseudomonas aeruginosa 6325; format: functional
Pseudomonas aeruginosa [39] = experiment: Effect on neomycin MIC for Pseudomonas aeruginosa 6325; format: functional
[40] = Metabolic stability in microsomes (unknown origin); format: ADME, Microsome
Cytochrome P450 2C9 = Cytochrome P450 2C9 (Homo sapiens, UniProt P11712); experiment: Inhibition of CYP2C9 (unknown origin); format: ADME
Chain of Cytochrome P450 2C9 (P11712 whole entry): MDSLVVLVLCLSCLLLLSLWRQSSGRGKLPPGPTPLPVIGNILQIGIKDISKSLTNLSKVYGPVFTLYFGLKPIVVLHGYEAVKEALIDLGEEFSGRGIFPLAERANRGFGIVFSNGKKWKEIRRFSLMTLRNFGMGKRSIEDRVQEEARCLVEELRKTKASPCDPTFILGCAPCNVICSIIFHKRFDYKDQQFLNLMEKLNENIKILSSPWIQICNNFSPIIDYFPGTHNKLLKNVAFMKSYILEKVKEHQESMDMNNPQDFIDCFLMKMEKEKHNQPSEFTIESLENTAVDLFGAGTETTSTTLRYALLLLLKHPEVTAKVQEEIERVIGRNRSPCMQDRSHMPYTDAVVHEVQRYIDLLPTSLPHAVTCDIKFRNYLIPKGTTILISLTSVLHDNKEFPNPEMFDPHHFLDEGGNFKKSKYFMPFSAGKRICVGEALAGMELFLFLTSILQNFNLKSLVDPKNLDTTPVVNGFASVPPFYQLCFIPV

Cytochrome P450 2C19 = Cytochrome P450 2C19 (Homo sapiens, UniProt P33261); experiment: Inhibition of CYP2C19 (unknown origin); format: ADME
Chain of Cytochrome P450 2C19 (P33261 whole entry): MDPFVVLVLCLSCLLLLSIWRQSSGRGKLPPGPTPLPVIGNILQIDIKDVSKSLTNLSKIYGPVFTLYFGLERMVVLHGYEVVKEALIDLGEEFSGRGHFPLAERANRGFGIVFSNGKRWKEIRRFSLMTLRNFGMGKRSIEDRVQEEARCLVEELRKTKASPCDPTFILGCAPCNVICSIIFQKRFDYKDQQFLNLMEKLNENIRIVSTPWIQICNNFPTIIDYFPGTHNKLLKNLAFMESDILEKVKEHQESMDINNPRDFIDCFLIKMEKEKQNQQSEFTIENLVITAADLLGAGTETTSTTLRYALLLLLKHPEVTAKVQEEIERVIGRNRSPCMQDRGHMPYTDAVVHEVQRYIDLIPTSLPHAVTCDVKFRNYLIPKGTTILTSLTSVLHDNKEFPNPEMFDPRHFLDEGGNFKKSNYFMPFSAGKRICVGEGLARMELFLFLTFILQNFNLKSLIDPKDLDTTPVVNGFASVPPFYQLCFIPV

[41] = Permeability across MDCK cells expressing MDR1; format: ADME, cell-based, Canis lupus familiaris; conditions: dog, read-out: permeability
Danio rerio [42] = species on record: Danio rerio; experiment: Protection against neomycin-induced hair cell death in AB zebra fish larvae assessed as increase in hair cell survival at 2.8 uM preincubated for 1 hr followed by neomycin challenge for 1 hr by DASPEI staining-based epifluorescence dissecting microscopic method relative to control; format: functional
Procedure, shortened: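 AB larvae raised at 28.5°C in embryo medium and tested at 5-7 dpf, ten fish per basket. Pretreatment with compound for 1 h at 1.56–25 µM (halved further if the lowest dose protected), then compound plus 200 µM neomycin for 1 h. After rinsing, 0.05% DASPEI stain for 15 min and MS222 anaesthesia. Ten neuromasts per fish scored 0–2 under epifluorescence, normalised to untreated fish as % survival; HC50 linearly interpolated.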

[43] = Protein binding in plasma; conditions: read-out: PPB (converted)
Cytochrome P450 2D6 = Cytochrome P450 2D6 (Homo sapiens, UniProt P10635); experiment: Inhibition of CYP2D6 (unknown origin); format: ADME
Chain of Cytochrome P450 2D6 (P10635 whole entry): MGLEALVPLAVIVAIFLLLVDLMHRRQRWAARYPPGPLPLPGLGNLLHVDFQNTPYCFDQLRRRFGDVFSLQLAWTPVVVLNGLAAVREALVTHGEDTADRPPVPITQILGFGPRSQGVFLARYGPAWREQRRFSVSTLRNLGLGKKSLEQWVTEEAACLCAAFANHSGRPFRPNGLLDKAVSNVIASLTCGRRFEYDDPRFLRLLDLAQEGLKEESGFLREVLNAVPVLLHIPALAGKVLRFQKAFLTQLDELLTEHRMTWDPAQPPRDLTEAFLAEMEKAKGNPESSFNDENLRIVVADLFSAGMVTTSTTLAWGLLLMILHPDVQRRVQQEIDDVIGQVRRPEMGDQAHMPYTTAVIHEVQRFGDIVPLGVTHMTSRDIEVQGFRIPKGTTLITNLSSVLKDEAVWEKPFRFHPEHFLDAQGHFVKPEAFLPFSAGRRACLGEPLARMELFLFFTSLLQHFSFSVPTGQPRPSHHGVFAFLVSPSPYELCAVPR

Cytochrome P450 3A4 = Cytochrome P450 3A4 (Homo sapiens, UniProt P08684); experiment: Inhibition of CYP3A4 (unknown origin); format: ADME
Chain of Cytochrome P450 3A4 (P08684 whole entry): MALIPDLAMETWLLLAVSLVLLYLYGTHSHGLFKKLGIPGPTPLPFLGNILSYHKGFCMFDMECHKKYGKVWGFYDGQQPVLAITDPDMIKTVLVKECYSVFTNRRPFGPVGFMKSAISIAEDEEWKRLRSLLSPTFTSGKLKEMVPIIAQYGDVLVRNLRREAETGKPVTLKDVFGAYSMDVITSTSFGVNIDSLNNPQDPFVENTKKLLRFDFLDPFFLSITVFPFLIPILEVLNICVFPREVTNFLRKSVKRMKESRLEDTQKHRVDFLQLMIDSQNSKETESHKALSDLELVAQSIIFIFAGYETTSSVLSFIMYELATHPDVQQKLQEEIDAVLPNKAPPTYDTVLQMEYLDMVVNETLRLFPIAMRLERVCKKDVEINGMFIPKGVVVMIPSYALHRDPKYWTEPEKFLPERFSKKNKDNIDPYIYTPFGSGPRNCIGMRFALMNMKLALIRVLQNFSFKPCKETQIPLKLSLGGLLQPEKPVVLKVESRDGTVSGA

Rattus norvegicus [44] = experiment: Change in hearing threshold in Fischer 344 rat at 5 to 25 mg/kg/day administered via oral gavage for 12 days; format: ADME, organism-based; conditions: in vivo, 288 h
Procedure, shortened: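 Fischer 344 rats given compound alone by oral gavage at 5 or 25 mg/kg/day for 12 days (n=3 per dose), vehicle PEG300:DMA:EtOH:H2O. ABR thresholds measured before dosing and after a 2-week recovery, under isoflurane anaesthesia in a sound-attenuating chamber.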

Rattus norvegicus [45] = species on record: Rattus norvegicus; experiment: as §1; format: ADME; conditions: in vivo
Plasma [46] = experiment: as §2; format: ADME, cell-free
Plasma [47] = experiment: as §3; format: ADME, cell-free
Rattus norvegicus [48] = experiment: as §4; format: ADME, organism-based; conditions: in vivo
[49] = aqueous medium, read-out: solubility

## CCN1CCc2c(sc(NC(=O)Nc3ccc(Cl)cc3)c2C(N)=O)C1
Escherichia coli [1]
  Activity: inactive
Rattus norvegicus [2]
  Activity: Active
Escherichia coli [3]
  Activity: inactive

## NC(=O)c1c(NC(=O)Nc2ccc(Cl)cc2)sc2c1CCN(CCCNC(=O)CCc1c[nH]c3ccccc13)C2
[4]; [49]
  solubility: 86 µM (≈ 49.8 µg/mL)
[5]
  half-life: 7.1 h
HepG2
  IC50: 17 µM
[6]
  Ratio: 201
[7]
  fraction unbound: 0.001
[8]
  fraction unbound: 0.001
[9]
  bioavailability: > 1%
Danio rerio [10]
  EC50: 0.1 µM
[11]
  IC50: 20.1 µM
[12]
  Drug metabolism: Metabolite_Detected
Rattus norvegicus [13]
  Activity: Non-Toxic

## CN1[C@@H]2CC[C@H]1c1c(sc(NC(=O)Nc3ccc(Cl)cc3)c1C(N)=O)C2
[14]
  Activity: inactive
[15]
  Activity: inactive
Escherichia coli [1]
  Activity: inactive
Pseudomonas aeruginosa [16]
  Activity: inactive
Pseudomonas aeruginosa [17]
  Activity: inactive
Pseudomonas aeruginosa [18]
  Activity: inactive
[19]
  Activity: inactive
Rattus norvegicus [20]
  Activity: Active
Pseudomonas aeruginosa [21]
  Activity: inactive
Pseudomonas aeruginosa [22]
  Activity: inactive
Pseudomonas aeruginosa [23]
  Activity: inactive
[24]
  Activity: inactive
Rattus norvegicus [25]
  Activity: Active
Pseudomonas aeruginosa [26]
  Activity: inactive
Pseudomonas aeruginosa [27]
  Activity: inactive
Pseudomonas aeruginosa [28]
  Activity: inactive
Pseudomonas aeruginosa [29]
  Activity: inactive
Pseudomonas aeruginosa [30]
  Activity: inactive
Pseudomonas aeruginosa [31]
  Activity: inactive
Pseudomonas aeruginosa [32]
  Activity: inactive
Pseudomonas aeruginosa [33]
  Activity: inactive
Escherichia coli [3]
  Activity: inactive
Pseudomonas aeruginosa [34]
  Activity: inactive
Pseudomonas aeruginosa [35]
  Activity: inactive
Pseudomonas aeruginosa [36]
  Activity: inactive
Pseudomonas aeruginosa [37]
  Activity: inactive
Pseudomonas aeruginosa [38]
  Activity: inactive
Pseudomonas aeruginosa [39]
  Activity: inactive

## CN1[C@@H]2CC[C@H]1c1c(sc(NC(=O)Nc3ccc(Cl)cc3)c1C(N)=O)C2.Cl
[40]
  Stability: Stable
Cytochrome P450 2C9
  IC50: 60 µM
[4]; [49]
  solubility: 86 µM
[5]
  half-life: 7.8 h
HepG2
  IC50: > 300 µM
Cytochrome P450 2C19
  IC50: 58 µM
[41]
  Papp: 5.2 ×10⁻⁶ cm/s
[6]
  Ratio: 47
[7]
  fraction unbound: 0.093 to 0.11
[8]
  fraction unbound: 0.099 to 0.14
[9]
  bioavailability: > 50%
Danio rerio [10]
  EC50: 0.12 µM
Danio rerio [42]
  %max: 98%
[43]
  fraction unbound: 0.1
Cytochrome P450 2D6
  IC50: > 100 µM
Cytochrome P450 3A4
  IC50: 46 µM
Rattus norvegicus [44]
  Activity: Non-Toxic
[12]
  Drug metabolism: Metabolite_Notdetected
Rattus norvegicus [13]
  Activity: Non-Toxic

## CC1(C)Cc2c(sc(NC(=O)Nc3ccc(Cl)cc3)c2C(N)=O)C(C)(C)N1.Cl
Cytochrome P450 2C9; human
  inhibition (INH): Not Active
[4]; buffer
  solubility: 13 µM
Rattus norvegicus [45]
  beta t1/2: 6.2 h
HepG2
  IC50: > 300 µM
Cytochrome P450 2C19; human
  inhibition (INH): Not Active
[6]
  Ratio: >24
Plasma [46]
  PPB: 96.5%
Plasma [47]
  PPB: 95.8%
Rattus norvegicus [48]
  F: 21%
Danio rerio [10]
  EC50: 1.24 µM
Cytochrome P450 2D6; human
  inhibition (INH): Not Active
[11]
  IC50: > 30 µM
Cytochrome P450 3A4; human
  inhibition (INH): Not Active
[12]
  Drug metabolism: Metabolite_Notdetected
Rattus norvegicus [13]
  Activity: Non-Toxic

## CCN1CCc2c(sc(NC(=O)Nc3ccc(Cl)cc3)c2C(N)=O)C1.Cl
Rattus norvegicus [45]
  beta t1/2: 2.1 h
HepG2
  IC50: > 300 µM
Plasma [46]
  PPB: 95.9%
Plasma [47]
  PPB: 94.1%
Rattus norvegicus [48]
  F: 46%
Danio rerio [10]
  EC50: 3.12 µM
[11]
  IC50: 3.26 µM
[12]
  Drug metabolism: Metabolite_Detected
Rattus norvegicus [13]
  Activity: Non-Toxic
